The subject of one assay is MDA-MB-468. In words: Antiproliferative activity against human MDA-MB-468 cells measured after 48 hrs by MTT assay. In kind it is functional, cell-based. Conditions: MDA-MB-468, 48 h. In short, it runs like this:
(§1)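 Cells grown in DMEM with 2 mM L-glutamine, penicillin/streptomycin and 5% FBS at 37 °C, 5% CO2; seeded 6000/well in 96-well plates, attached 24 h. Compounds added over a concentration range in DMSO (1% final), 48 h. MTT (2.5 mg/mL in PBS) added for 3.5 h, formazan dissolved in DMSO, OD 570 nm. Growth relative to 1% DMSO; IC50 from separate triplicate experiments.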

The next assay relates to MCF7. As to the kind of experiment: Antiproliferative activity against human MCF7 cells measured after 48 hrs by MTT assay. Conditions: MCF7, 48 h. In kind it is functional, cell-based. In a few lines: as §1
In general terms: Tetrazolium assays rely on reduction of a dye to a coloured formazan, in cell work by metabolically active cells.

For orientation: IC50 means the concentration at which inhibition is half-maximal. The low end stands for inhibition by little substance, the high end for a need for much substance.

With `Cn1c(=O)c(NC(=O)c2ccccc2)cc2cnc(NCCN3CCOCC3)cc21`, the IC50 in the assay on MDA-MB-468 and in the assay on MCF7 was more than 100 µM in each case.
With `COc1cc(C(=O)Nc2cc3cnc(NCCN(C)C)cc3n(C)c2=O)cc(OC)c1OC`, the half-maximal inhibitory concentration (IC50) with MDA-MB-468 turned out to be 15.6 µM; with MCF7 it was 21.5 µM.
On the same counts, the results for `CN(C)CCNc1cc2c(cn1)cc(NC(=O)c1ccc(N)cc1)c(=O)n2C` are 20.4 µM and 55.8 µM.
With `Cn1c(=O)c(NC(=O)c2ccc(N)cc2)cc2cnc(NCCN3CCOCC3)cc21`, the IC50 with MDA-MB-468 and in the assay on MCF7 was more than 100 µM throughout.
As for `CO[C@@H]1[C@@H](OC(N)=O)[C@@H](O)[C@H](Oc2ccc3c(O)c(NC(=O)c4ccc(O)c(CC=C(C)C)c4)c(=O)oc3c2C)OC1(C)C` [NOVOBIOCIN], the results for the IC50 with MDA-MB-468 and with MCF7 were 338 µM and 293 µM, respectively.
On the same counts, the results for `COc1ccc(C(=O)Nc2cc3cnc(N4CCN(C)CC4)cc3n(C)c2=O)cc1` are 12.6 µM and 35.4 µM.
For `CC(=O)Nc1cc2cnc(NCCN(C)C)cc2n(C)c1=O`, in that order: more than 100 µM and more than 100 µM.
On the same counts, the results for `CN(C)CCNc1cc2c(cn1)cc(NC(=O)/C=C/c1ccccc1)c(=O)n2C` are 12.1 µM and 27.4 µM.
For `CN(C)CCNc1cc2c(cn1)cc(NC(=O)c1ccncc1)c(=O)n2C`, the IC50 with MDA-MB-468 worked out at 8.36 µM; with MCF7, 36.6 µM.
Consider `COc1ccc(C(=O)Nc2cc3cnc(NCCN(C)C)cc3n(C)c2=O)cc1`, for which the values for the IC50 in the assay on MDA-MB-468 and with MCF7 were 15.7 µM and 37.3 µM, respectively.
For `Cn1c(=O)c(NC(=O)c2ccc(O)cc2)cc2cnc(NCCN3CCOCC3)cc21`, the IC50 with MDA-MB-468 and in the assay with MCF7 was more than 100 µM in each case.
With `Cn1c(=O)c(NC(=O)c2cc3ccccc3s2)cc2cnc(NCCN3CCOCC3)cc21`, the IC50 in the assay on MDA-MB-468 and with MCF7 was more than 100 µM throughout.
Turning to `CN(C)CCNc1cc2c(cn1)cc(NC(=O)c1ccccc1)c(=O)n2C`, the values for the IC50 with MDA-MB-468 and in the assay with MCF7 were 18.3 µM and 35.1 µM, respectively.
On the same counts, the results for `CC(=O)Nc1cc2cnc(NCCN3CCOCC3)cc2n(C)c1=O` are more than 100 µM and more than 100 µM.
On the same counts, the results for `COc1cccc(C(=O)Nc2cc3cnc(NCCN4CCOCC4)cc3n(C)c2=O)c1` are more than 100 µM and more than 100 µM.
On the same counts, the results for `Cn1c(=O)c(NC(=O)c2ccc(Cl)cc2)cc2cnc(NCCN3CCOCC3)cc21` are more than 100 µM and 6.35 µM.
Regarding `Cn1c(=O)c(NC(=O)/C=C/c2ccccc2)cc2cnc(NCCN3CCOCC3)cc21`, the IC50 in the assay with MDA-MB-468 and in the assay on MCF7 was more than 100 µM in each case.
As to `Cn1c(=O)c(NC(=O)c2ccncc2)cc2cnc(NCCN3CCOCC3)cc21`, the IC50 in the assay with MDA-MB-468 is more than 100 µM; in the assay with MCF7, 4.47 µM.
On the same counts, the results for `COc1ccc(C(=O)Nc2cc3cnc(NCCN4CCOCC4)cc3n(C)c2=O)cc1` are more than 100 µM and more than 100 µM.
For `COc1cc(C(=O)Nc2cc3cnc(NCCN4CCOCC4)cc3n(C)c2=O)cc(OC)c1OC`, in that order: more than 100 µM and 48.6 µM.
For `COc1cccc(C(=O)Nc2cc3cnc(NCCN(C)C)cc3n(C)c2=O)c1`, in that order: 17.4 µM and 43.2 µM.
